Here are results for 18 compounds from ChEMBL document CHEMBL4342502, “Synthesis and Antichlamydial Activity of Molecules Based on Dysregulators of Cylindrical Proteases” (J Med Chem, 2020).

Holding throughout (assay type): functional, organism-based
Test [1] concerns Chlamydia trachomatis. Put plainly: Anti-chlamydial activity against Chlamydia trachomatis Serovar LGV-L2 infected in Hep2 cells assessed as inhibition of chlamydial inclusion at 50 ug/ml treated at 8 hrs post infection and measured at 24 hrs post-infection by immunofluorescence assay. The procedure, abridged:
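HEp-2 cells infected with C. trachomatis serovar L2. Compounds at 50 μg/mL added 8 hpi; inclusion number and size assessed by immunofluorescence at 24 hpi against untreated cells. Cell morphology and viability checked by phase-contrast microscopy.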

For test [2], the system named is Staphylococcus aureus. The test is described as follows: Antibacterial activity against Staphylococcus aureus JE2 assessed as bacterial growth inhibition at 32 ug/ml measured after 16 hrs by broth microdilution method. The gist of the method:
(§1)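 Broth microdilution in Mueller Hinton broth, triplicate. Direct colony suspension at 1.5 x 10^8 CFU/mL diluted to ~10^5 CFU/mL. Serial dilutions made from DMSO stocks at 1 mg/mL; vancomycin positive control, blank medium negative control. Incubated 16 h at optimum temperature. MIC is the lowest concentration without visible growth at 600 nm; mean of triplicate determinations.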

The test system of test [3] is Staphylococcus aureus. The test is described as follows: Antibacterial activity against methicillin-resistant Staphylococcus aureus ATCC 43300 assessed as bacterial growth inhibition at 32 ug/ml measured after 16 hrs by broth microdilution method. Background: Dilution methods test growth across graded concentrations, often in twofold steps.
For test [4], the system named is Escherichia coli. Put plainly: Antibacterial activity against Escherichia coli ATCC 25922 assessed as bacterial growth inhibition at 32 ug/ml measured after 16 hrs by broth microdilution method.
The subject of test [5] is Escherichia coli. Put plainly: Antibacterial activity against Escherichia coli K12 assessed as bacterial growth inhibition at 32 ug/ml measured after 16 hrs by broth microdilution method. Conditions: K-12. The procedure, abridged:
as §1

Test [6] concerns Pseudomonas aeruginosa. Put plainly: Antibacterial activity against Pseudomonas aeruginosa ATCC 27853 assessed as bacterial growth inhibition at 32 ug/ml measured after 16 hrs by broth microdilution method.
Test [7] deals with Klebsiella pneumoniae. The test is described as follows: Antibacterial activity against Klebsiella pneumoniae ATCC 700603 assessed as bacterial growth inhibition at 32 ug/ml measured after 16 hrs by broth microdilution method.
Test [8] deals with Acinetobacter baumannii. Put plainly: Antibacterial activity against Acinetobacter baumannii ATCC 19606 assessed as bacterial growth inhibition at 32 ug/ml measured after 16 hrs by broth microdilution method. The following applies: ATCC 19606 = CIP 70.34 = JCM 6841.
Test [9] relates to Candida albicans. Put plainly: Antifungal activity against Candida albicans ATCC 90028 assessed as fungal growth inhibition at 32 ug/ml measured after 16 hrs by broth microdilution method.
The test system of test [10] is Cryptococcus neoformans. The test is described as follows: Antifungal activity against Cryptococcus neoformans var. grubii H99 ATCC […] as fungal growth inhibition at 32 ug/ml measured after 16 hrs by broth microdilution method. Conditions: var. grubii H99 ATCC 208821.

The structures appear in SMILES notation. The source made the active and inactive calls. The calls are words filed in the database; no cut-off is given here.

Consider `CC(C)(C(=O)NCCOc1ccc(Cl)cc1)S(=O)(=O)c1ccc(C(F)(F)F)cc1`, for which the inhibition result in [1], in test [2], in test [3], in test [4], in [5] and in test [6] was “inactive” each time. The inhibition entry in test [7], in [8], in test [9] and in test [10] was “inactive” in each case.

With `CC(C)(C(=O)N1CCN(Cc2ccc(F)cc2)CC1)S(=O)(=O)c1ccc(C(F)(F)F)cn1`, the inhibition result in test [1], in [2], in [3], in [4], in test [5] and in test [6] was “inactive” each time. For the same compound, the inhibition result in test [7], in test [8], in [9] and in [10] was “inactive” each time.

As to `CC(C)(C(=O)N1CCN(c2ccccc2)CC1)S(=O)(=O)c1ccc(C(F)(F)F)cn1`, the inhibition result in [1], in [2], in test [3], in [4], in [5] and in [6] was “inactive” in each case. The inhibition entry in test [7], in [8], in [9] and in test [10] was “inactive” throughout.

As for `CC(C)(C(=O)NCCCc1ccccc1)S(=O)(=O)c1ccccn1`, the inhibition entry in test [1], in test [2], in [3], in [4], in [5] and in test [6] was “inactive” throughout. The inhibition result in [7], in test [8], in [9] and in test [10] was “inactive” each time.

On to `COc1cccc(N2CCN(C(=O)C(C)(C)S(=O)(=O)c3ccc(C(F)(F)F)cn3)CC2)c1`, for which the inhibition result in test [1] is “Active”. In addition, the inhibition entry in test [2], in test [3], in test [4], in test [5], in test [6] and in test [7] was “inactive” in each case. In addition, the inhibition result in test [8], in test [9] and in test [10] was “inactive” each time.

For the compound `Cc1ccc(C)c(N2CCN(C(=O)C(C)(C)S(=O)(=O)c3ccc(C(F)(F)F)cn3)CC2)c1`, in [1], the inhibition entry was “Active”. The inhibition result in test [2], in test [3], in test [4], in [5], in test [6] and in [7] was “inactive” each time. The inhibition entry in test [8], in test [9] and in test [10] was “inactive” each time.

With `CC(C(=O)NCCCc1ccccc1)S(=O)(=O)c1ccc(C(F)(F)F)cn1` (configuration not stated), the inhibition result in test [1], in test [2], in [3], in test [4], in test [5] and in test [6] was “inactive” throughout. The inhibition result in test [7], in test [8], in test [9] and in test [10] was “inactive” in each case.

Regarding `CC(C)(C(=O)NCCOc1ccc(Cl)cc1)S(=O)(=O)c1ccccc1`, the inhibition entry in [1], in test [2], in test [3], in test [4], in test [5] and in [6] was “inactive” in each case. For the same compound, the inhibition entry in test [7], in test [8], in test [9] and in [10] was “inactive” throughout.

As to `Cc1ccc(C)c(N2CCN(C(=O)C(C)S(=O)(=O)c3ccc(C(F)(F)F)cn3)CC2)c1` (configuration not stated), the inhibition entry in [1], in [2], in [3], in [4], in test [5] and in [6] was “inactive” throughout. In addition, the inhibition entry in [7], in [8], in test [9] and in test [10] was “inactive” each time.

For `Cc1ccccc1N1CCN(C(=O)C(C)S(=O)(=O)c2ccc(C(F)(F)F)cn2)CC1` (configuration not stated), the inhibition entry in test [1], in test [2], in test [3], in [4], in test [5] and in test [6] was “inactive” each time. Moreover, the inhibition entry in test [7], in test [8], in [9] and in test [10] was “inactive” in each case.

In the case of `NCCCc1ccccc1`, the inhibition result in [2], in test [3], in test [4], in test [5], in [6] and in test [7] was “inactive” throughout. Moreover, the inhibition entry in [8], in test [9] and in [10] was “inactive” throughout.

On to `CC(C)(C(=O)NCCCc1ccccc1)S(=O)(=O)c1ccc(Cl)cn1`, for which, in [1], the inhibition entry is “Active”.

For the compound `CC(C)(C(=O)NCCOc1ccccc1)S(=O)(=O)c1ccccc1`, the inhibition result in test [1] was “inactive”.

For `CC(C)(C(=O)NCCSc1ccc(Cl)cc1)S(=O)(=O)c1ccc(C(F)(F)F)cc1`, the inhibition entry in test [1] was “Active”. Besides, the inhibition entry in test [2], in test [3], in test [4], in test [5], in test [6] and in [7] was “inactive” throughout. Further, the inhibition result in [8], in [9] and in test [10] was “inactive” each time.

Take `CC(C)(C(=O)NCCOc1ccc(Cl)cc1)S(=O)(=O)c1ccc(C(F)(F)F)cn1`: the inhibition entry in [1], in [2], in test [3], in test [4], in test [5] and in [6] was “inactive” throughout. Further, the inhibition result in test [7], in [8], in test [9] and in [10] was “inactive” in each case.

As to `CC(C)(C(=O)N1CCN(c2ccccn2)CC1)S(=O)(=O)c1ccc(C(F)(F)F)cn1`, the inhibition entry in test [1], in [2], in [3], in test [4], in test [5] and in [6] was “inactive” in each case. In addition, the inhibition entry in test [7], in test [8], in [9] and in test [10] was “inactive” each time.

As to `CC(C(=O)N1CCN(c2ccc(Cl)c(Cl)c2)CC1)S(=O)(=O)c1ccc(C(F)(F)F)cn1` (configuration not stated), the inhibition entry in test [1], in [2], in [3], in test [4], in test [5] and in [6] was “inactive” in each case. Besides, the inhibition entry in test [7], in test [8], in [9] and in test [10] was “inactive” in each case.

Turning to `CC(C)(C(=O)NCCSc1ccccc1)S(=O)(=O)c1ccc(C(F)(F)F)cn1`, the inhibition result in [1] is “inactive”.
